The full list was thinned out, with hits kept by preference.
CHOP inhibitor = inhibitors of CHOP induction in ER stress response; CHO-K1 CHOP-promoter luciferase, tunicamycin-induced, 15-18 h; inhibition, % at 10 µM; 220,000 tested, 3.8% active; AID 2732;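 active = compounds that reduced the stress-induced luciferase reporter signal by more than about 70% of percent inhibition, limit read from the data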;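 also: 0% = tunicamycin plus vehicle and 100% = wells without tunicamycin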
UPR CHOP act = apoptotic UPR (CHOP) activation. CHO-CHOP luciferase reporter, luminescence; percent of tunicamycin response over DMSO baseline. activation, % at 10 µM. 330,000 tested, 0.34% active;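 active = at 10 µM dose, activation of 40% or more, normalized to positive control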;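 also: 100% = tunicamycin at 10 µg/mL and 0% = DMSO alone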
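Test system: CHO CHOP reporter cells. Input: 500 CHO-CHOP cells per well. Medium: F12 with 10% FBS. Technique: luciferase luminescence. Measure: percent activation relative to tunicamycin control. Dosing: 10 µM compound, 0.5% DMSO. Timing: 16-18 h cell attachment, then 6 h compound exposure, 37 °C.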
A1 inh = inhibitors of the anti-apoptotic protein A1, read as caspase activation; caspase activation, % (test concentration not listed); 330,000 tested, 0.066% active; MEF A1-2A-BIM cells, Caspase-Glo 3/7 luminescence, 3 h; percent of clofoctol response, vehicle zero;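 active = over half of replicate activation scores above 10%, or exactly half above 10 with the replicate mean above 10; inconclusive = replicate mean below 10 yet half the replicates above 10; inactive = over half of replicates below 10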
XBP1 UPR activ = adaptive UPR (XBP1) activation; CHO-XBP1 luciferase reporter, IRE1-XBP1 UPR activation, luminescence; percent of tunicamycin response, DMSO as zero; activation, % at 20 µM; AID 463104; 330,000 tested, 0.33% active;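 active = versus positive control, 20 µM dose yields 30% or more activation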;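 also: 100% = tunicamycin at 10 µg/mL and 0% = DMSO only wells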
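Material – CHO cell line with stable XBP1 luciferase reporter · Buffer or medium – F12 plus 10% FBS · Compound – single point, 20 µM final compound, 1% DMSO · Schedule – 16-18 h cell attachment at 37 °C, then 6 h compound exposure · Signal – Steady-Glo luminescence read · Benchmarks – high control tunicamycin 10 µg/mL final, low control DMSO vehicle only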
CHOP inh conf = confirmation of CHOP induction inhibitors. AID 504437. inhibition, % at 10 µM. 2,100 tested, 45% active. CHO-CHOP promoter luciferase reporter, tunicamycin-induced, luminescence. shares compounds with CHOP inhibitor;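 active = mean of three repeat readings of reporter signal inhibition above a set limit, cut at about 70% in these data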;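 also: 0% = tunicamycin plus vehicle and 100% = wells lacking tunicamycin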
An asterisk follows results filed as active; ? = inconclusive; . = no result shown.

SMILES	CHOP inhibitor	UPR CHOP act	A1 inh	XBP1 UPR activ	CHOP inh conf
CCCCOc1ccc(/C=C/C(=O)Nc2ccc(C(N)=O)cc2)cc1	-7	0	1	-4	.
CCc1nnc(NC(=O)CSc2ccc(-c3nc4ccc(C)cc4[nH]3)cn2)s1	100*	1	-2	2	1
Cc1ccc(CSCC2Nc3ccc(C(=O)N4CCN(c5cccc(C)c5)C(C)C4)cc3NC2=O)cc1 (stereo not given)	.	2	1	-4	.
CC(C)CCn1c(N2CCN(c3cccc(Cl)c3)CC2)nc2c1c(=O)[nH]c(=O)n2C	106*	5	-1	5	66
COc1cccc(Nc2ncnc3c2cnn3-c2cccc(C)c2)c1	105*	4	0	4	130*
Cc1ccc2nc(NC(=O)CSCC(=O)OCC(=O)c3ccc(Br)cc3)sc2c1	100*	-7	-4	-3	107*
O=C(C1=C(c2ccccc2)C(=O)c2ccccc2C1=O)c1ccccc1	104*	.	.	.	112*
COc1ccc(C)cc1NC(=O)C1CCN(S(=O)(=O)c2cccs2)CC1	.	1	1	-4	.
CC(=O)C1=C(C)NC(=O)NC1c1ccccc1OCC(=O)NCCc1ccccc1 (stereo not given)	16	1	1	0	.
CC(C)CC(=O)Nc1nnc(S(=O)(=O)N2CCCCCC2)s1	.	-1	-1	-1	.
CCn1ncc(Cl)c1C(=O)Nc1cc(Cl)ccc1Cl	100*	-4	1	0	17
O=C(CSCc1ccc(Cl)cc1)N/N=C/c1ccc(OCC(=O)Nc2ccccc2)cc1	-1	-3	0	-7	.
CSc1ncc(C(=O)Nc2cccc(Cl)c2)c(C)n1	.	-1	0	-6	.
CNC(=O)c1nnsc1S(=O)c1ccc(Cl)cc1 (stereo not given)	107*	-11	.	-10	8
CC(C)N(Cc1ccccc1)C(=O)CCS(=O)(=O)c1ccc2c(c1)oc(=O)n2C	.	-1	0	-2	.
CN=C1SC(CC(=O)Nc2ccccc2F)C(=O)N1C (stereo not given)	10	-1	0	0	.
Cc1ccc(CN2C(=O)CSC(C)C2=O)cc1 (stereo not given)	.	0	0	3	.
O=C(Cn1nc(Br)nc1Br)c1ccccc1	.	2	0	-1	.
CCCCn1c(=O)[nH]c(=O)c2c1nc(-c1ccc(OCCC)c(OCC)c1)n2C	101*	3	-1	8	91*
CC1CCCCN1C(=O)Cn1c(=O)n(-c2ccc(F)cc2)c(=O)c2sccc21 (stereo not given)	6	0	-1	3	.
Cc1ccc(S(=O)(=O)CC(=O)c2ccc3c(c2)OCCO3)cc1	-18	2	-1	3	.
CN=C(Nc1cc(Cl)ccc1Cl)SC1CC(=O)N(c2ccc(C(=O)OC)cc2)C1=O (stereo not given)	105*	-1	0	-4	5
CCOc1ccccc1N1C(=O)CC(Sc2n[nH]c(-c3ccccc3)n2)C1=O (stereo not given)	20	5	0	-3	.
O=[N+]([O-])c1cccc(-c2nnc(-c3ccccc3F)o2)c1	.	7	1	-3	.
O=C(COC(=O)Cc1ccccc1)NCc1ccc2c(c1)OCO2	.	-2	-1	1	.
SMILES	CHOP inhibitor	UPR CHOP act	A1 inh	XBP1 UPR activ	CHOP inh conf
CC(/C=C1\SC(=Nc2cccnc2)NC1=O)=C\c1ccccc1	27	1	0	4	.
CC(C(=O)NCCCc1ccccc1)n1cccc1C(=O)c1ccccc1 (stereo not given)	.	-2	0	-5	.
Oc1ccc(Br)cc1-c1nc2cnccn2c1NC1CCCCC1	98*	0	-1	9	87*
Cc1cc(C(=O)N/N=C/c2cc(Br)ccc2OC(=O)c2ccccc2Cl)n[nH]1	99*	1	1	2	34
O=C(c1ccc(Br)o1)N1CCN(Cc2ccccc2Cl)CC1	.	1	0	1	.
COc1ccc(CNC(=O)COC(=O)c2ccc3ncsc3c2)cc1OC	.	0	0	-1	.
Cc1sc(NC(=O)CSc2nnnn2C)c(C#N)c1C	0	-2	1	5	.
COc1ccc(CC(=O)Nc2ccccc2N2CCCC2)cc1	.	2	0	0	.
CCCn1c2ccccc2c2cnn(CC(=O)NC3CCCC(C)C3C)c(=O)c21 (stereo not given)	.	0	1	25	.
Cc1ccn(CC(=O)N2CCCC(N3CCN(c4cccc(Cl)c4)CC3)C2)n1 (stereo not given)	.	1	1	-3	.
COc1ccc(NC(=O)c2oc3ccccc3c2NC(=O)C(C)(C)C)cc1	103*	0	0	7	14
CC(CNC(=S)Nc1cc(F)cc(F)c1)CSc1ccc(Cl)cc1 (stereo not given)	97*	-1	1	-1	86*
CCCCCc1ccc(OCCOCCn2c[n+](C)c3ccccc32)c(CCCCC)c1	108*	.	.	.	122*
NS(=O)(=O)c1ccc(NC(=O)COC(=O)c2cn(-c3ccccc3)nc2-c2ccccc2)cc1	97*	4	0	27	-1
CNC(=O)COC(=O)c1ccccc1C(=O)c1ccc(Cl)c([N+](=O)[O-])c1	97*	.	.	.	-57
CCCCn1c(NS(=O)(=O)c2ccccc2)c(S(=O)(=O)c2ccc(C)cc2)c2nc3ccccc3nc21	99*	.	?	.	76*
C(=N\N(Cc1ccccc1)c1ccccc1)/c1ccco1	32	-2	0	1	.
CC(/C=N/Nc1nnc2c(n1)[nH]c1ccccc12)=C\c1ccco1	107*	0	-2	-2	-27
COC(=O)c1cc(C(=O)OCC(=O)c2ccc3c(c2)NC(=O)CO3)cc([N+](=O)[O-])c1	.	-1	.	-1	.
OC(CNCc1ccco1)Cn1c2ccc(Br)cc2c2cc(Br)ccc21 (stereo not given)	108*	18	1	24	46
Cc1oc2c(c1C(=O)O)C(=O)c1ccccc1C2=O	-25	3	-5	2	.
CCOCCCNc1ncnc2c1[nH]c1ccccc12	47	1	0	4	.
CCOC(=O)c1c(S(=O)(=O)NCC2CCN(CCc3cccs3)CC2)c(C)n(C)c1C	.	0	0	-5	.
COc1ccc2nc(Nc3nc(CSc4nc5ccccc5[nH]4)cc(=O)[nH]3)nc(C)c2c1	102*	-1	0	2	103*
CC(C)(C)c1ccc(-c2noc(CCC(N)=O)n2)cc1	100*	-9	-1	-5	113*

Screening data (PubChem BioAssay)
